# HTR5A inv ctr: counter-screen for OPRM1-OPRD1 inverse agonists: human HTR5A inverse agonism | P47898 | HTR5A cell line, luminescence | inhibition, % at 9.3 µM | 340,000 tested, 0.083% active | AID 504634; in the data active = inhibition mostly above about 23%, no sharp cut-off; inactive = mostly below about 18%;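 also: 0% = cells with DMSO and 100% = no-cell wells with DMSO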
# MOR-DOR ag: OPRM1-OPRD1 heterodimerization agonism; cells, luminescence; 340,000 tested, 0.3% active; activation, % at 9.3 µM;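 also: 0% = vehicle-treated cells and 100% = reference agonist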
# Target sequence (P35372 whole entry, looked up): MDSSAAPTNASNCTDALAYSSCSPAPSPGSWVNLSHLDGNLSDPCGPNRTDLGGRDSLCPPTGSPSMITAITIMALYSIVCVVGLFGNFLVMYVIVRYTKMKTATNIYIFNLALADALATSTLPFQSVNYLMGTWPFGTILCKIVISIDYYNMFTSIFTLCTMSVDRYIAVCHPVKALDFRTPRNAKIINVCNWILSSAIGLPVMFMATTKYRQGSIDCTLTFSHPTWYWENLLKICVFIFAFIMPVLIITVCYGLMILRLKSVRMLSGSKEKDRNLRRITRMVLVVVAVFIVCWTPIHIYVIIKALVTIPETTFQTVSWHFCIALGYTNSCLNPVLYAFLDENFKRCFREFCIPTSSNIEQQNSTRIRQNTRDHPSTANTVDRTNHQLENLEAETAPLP
# Target sequence (P41143 whole entry, looked up): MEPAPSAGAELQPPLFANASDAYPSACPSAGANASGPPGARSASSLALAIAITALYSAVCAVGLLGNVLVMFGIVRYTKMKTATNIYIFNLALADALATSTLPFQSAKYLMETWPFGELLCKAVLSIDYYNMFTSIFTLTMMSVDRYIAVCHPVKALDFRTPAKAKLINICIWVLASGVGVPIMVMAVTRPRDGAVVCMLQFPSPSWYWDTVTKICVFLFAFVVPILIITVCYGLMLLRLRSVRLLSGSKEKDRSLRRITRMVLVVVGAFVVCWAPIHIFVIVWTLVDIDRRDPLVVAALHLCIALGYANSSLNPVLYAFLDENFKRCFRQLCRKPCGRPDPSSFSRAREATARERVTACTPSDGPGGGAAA
# Lipid droplet: hepatic lipid droplet formation modulation; AML12 mouse hepatocytes, oleate lipid droplets, BODIPY imaging; inhibition, % at 6.5 µM; 240,000 tested, 0.4% active; AID 1656;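 active = lipid droplet intensity inhibited by at least 50%, with more than 500 cells counted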
#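 Assay system: AML12 mouse liver cells | Compound: 6.5 µM single-point dosing | Schedule: Overnight exposure | Technique: Fluorescence imaging, 20x objective, two fields per well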
# HTR5A ag: activates human HTR5A in OPRM1-OPRD1 agonist counter-screen; HTR5A agonist assay, luminescence, cell-based; activation, % at 9.3 µM; 340,000 tested, 0.61% active; AID 504692; in the data active = activation mostly above about 9.5%, no sharp cut-off; inactive = mostly below about 7.6%;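 also: 0% = cells with vehicle only and 100% = reference agonist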
# MOR-DOR inv ag: inverse agonists of human mu-delta opioid receptor heterodimerization | AID 504357 | inhibition, % at 9.3 µM | P35372+P41143 | cell-based MOR-DOR heterodimer luminescence, inverse agonism | 340,000 tested, 0.21% active; in the data active = inhibition above about 22%, passing the limit was not always enough;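 also: 0% = cells with DMSO and 100% = wells without cells with DMSO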
# MOR-DOR ag conf: OPRM1-OPRD1 heterodimer agonism, confirmation | shares compounds with MOR-DOR ag | 830 tested, 45% active | cells, MOR-DOR heterodimerization, luminescence complementation | activation, % at 9.3 µM;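 also: 0% = vehicle-treated cells and 100% = reference agonist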
# HTR5A ag counter: counter-screen for OPRM1-OPRD1 agonists: human HTR5A agonism | 830 tested, 8% active | shares compounds with MOR-DOR ag | activation, % at 9.3 µM | AID 504905 | HTR5A agonist counterscreen, cell luminescence; in the data active = activation above about 17%;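 also: 0% = vehicle-treated cells and 100% = reference agonist response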
# MOR-DOR inv conf: confirmation of human OPRM1-OPRD1 heterodimerization inverse agonists; shares compounds with MOR-DOR inv ag; cells expressing OPRM1/OPRD1 heterodimer, luminescence; inhibition, % at 9.3 µM; 580 tested, 20% active; in the data active = inhibition above about 32%;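 also: 0% = cells with DMSO and 100% = wells lacking cells with DMSO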
# HTR5A inv ctr2: HTR5A inverse agonism, opioid heterodimer counter-screen; shares compounds with MOR-DOR inv ag; HTR5A-expressing cells, luminescence; inhibition, % at 9.3 µM; 580 tested, under 10 active; AID 504914; call rule not given here;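 also: 0% = cells with DMSO and 100% = no-cell wells with DMSO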
# Active calls of the source: *; i = inactive; . = not tested or not shown. This is a sample that favours compounds with a hit; in the whole collection about 1.4% have one here. Rule as the data show it, unless noted: active = activation above about 18%; inactive = the rest.
SMILES,HTR5A inv ctr,MOR-DOR ag,Lipid droplet,HTR5A ag,MOR-DOR inv ag,MOR-DOR ag conf,HTR5A ag counter,others
COc1cc2c3cc1Oc1cc(ccc1O)C[C@@H]1c4c(cc(OC)c(O)c4Oc4ccc(cc4)C[C@H]3N(C)CC2)CCN1C,-23.4,34.2*,-7.7,11.0,-189.4,64.9*,-3.8,
CC12CC[C@H]3[C@@H](CCC4(O)C[C@H](O)CCC34/C=N/NC(=O)c3ccccc3Cl)C1(O)CCC2C1=CC(=O)OC1 (some centres not stated),-13.0,-1.0,0.7,4.1,5.3,.,.,
COC(=O)C1=C(c2c(C)noc2C)C[C@@H]2CC[C@H]1N2C(=O)N1CCC(O)(c2ccc(Cl)cc2)CC1,1.7,-0.8,.,-0.5,3.7,.,.,
CCCCOP(=O)(CN1CCOCC1)OCCCC,1.3,-1.6,.,0.1,9.2,.,.,
CC12CCC3C(CCC4(O)CC(O)CCC34C=O)C1(O)CCC2C1=CC(=O)OC1 (configuration not stated),-113.3,78.7*,.,29.0*,-404.8,40.6*,23.9*,
C[C@]12CCC3C(CCC4=CC(O)CC[C@@]43/C=N/O)C1(O)CCC2C1=CC(=O)OC1 (some centres not stated),-105.8,69.2*,-1.9,28.9*,-354.9,38.1*,21.6*,
C[C@]12CC[C@H]3[C@@H](CC[C@]4(O)C[C@@H](O)CC[C@]34C=O)[C@@]1(O)CC[C@@H]2C1=CC(=O)OC1,-71.1,69.5*,.,19.9,-376.0,0.5,-0.3,
CC(C)(C)OC(=O)c1c(N)n(Cc2ccco2)c2nc3ccccc3nc12,20.4,-6.8,.,0.9,40.4*,.,.,MOR-DOR inv conf=96.0*;HTR5A inv ctr2=17.2
COc1cc2c3cc1Oc1c(OC)c(OC)cc4c1[C@H](Cc1ccc(cc1)Oc1cc(ccc1O)C[C@H]3N(C)CC2)N(C)CC4,1.0,-1.0,.,0.5,5.5,.,.,
CC(=O)OC1C=CC2[C@H]3Cc4ccc(O)c5c4[C@@]2(CCN3C)C1O5 (some centres not stated),-13.2,282.2*,.,5.7,i,-1.8,-1.0,
CCC1CCCCN1CC(=O)c1ccc(OC(F)F)cc1 (configuration not stated),17.3,-8.0,-3.8,6.0,42.4*,.,.,MOR-DOR inv conf=14.2;HTR5A inv ctr2=40.8
CC12CCC3C(CCC4(O)CC(O)CCC34C=NO)C1(O)CCC2C1=COC(=O)C1 (configuration not stated),-117.6,76.9*,.,30.7*,-336.6,-0.4,-1.2,
O=C(CN1CCCCC1)c1cccc(Br)c1,3.4,-12.7,18.6,-3.2,68.2*,.,.,MOR-DOR inv conf=-444.2;HTR5A inv ctr2=-13.3
Cc1cc(C)n2nc(C)[n+](C)c2n1,5.6,-2.1,.,3.1,9.2,.,.,
CCCCN=C[C@]12CCC(O)CC1(O)CCC1[C@@H]2CC[C@]2(C)[C@H](C3C=CC(=O)O3)CCC12O (some centres not stated),-122.9,71.4*,.,31.4*,-395.7,35.7*,27.1*,
CC1(C)CC(n2[nH]c(=O)c3c2NC(=O)CSC3c2ccccc2)CCO1 (configuration not stated),11.0,-7.3,.,1.6,30.6*,.,.,MOR-DOR inv conf=-1.9;HTR5A inv ctr2=-15.5
CN1CC[C@]23c4c5ccc(O)c4OC2C(O)C=CC3[C@H]1C5 (some centres not stated),-15.4,.,.,6.7,.,.,-1.8,
Cc1ccc(-c2nc3ccccc3c(=O)n2-c2ncccc2C)cc1,13.9,0.9,.,-5.1,-4.2,.,.,
Cc1cc(-c2ccccc2)cc(C)[n+]1Cc1ccccc1,3.1,53.1*,.,3.1,-298.5,0.3,1.3,
C[C@H]1O[C@@H](OC2CC[C@]3(C=O)[C@H]4CC[C@]5(C)[C@@H](C6=CC(=O)OC6)CC[C@]5(O)[C@@H]4CC[C@]3(O)C2)CC2OC(C)(C)OC21 (some centres not stated),-127.2,72.8*,.,32.8*,-420.2,-2.4,-2.1,
N#Cc1c(/N=C/c2ccc(O)cc2O)sc2c1C1CCN2CC1,7.1,-9.8,2.0,-1.9,50.7*,.,.,MOR-DOR inv conf=-3.5;HTR5A inv ctr2=9.9
OC(c1ccc(F)cc1)C(c1ccccc1)N1CCOCC1 (configuration not stated),-8.5,-0.4,2.7,-1.7,2.5,.,.,
Cc1ccc(C2SCC(=O)Nc3c2c(=O)[nH]n3C2CCOC(C)(C)C2)cc1 (configuration not stated),8.6,-2.7,14.5,-3.4,11.5,.,.,
CCCCn1c(NS(=O)(=O)c2ccccc2)c(C(=O)OCC)c2nc3ccccc3nc21,13.3,-5.8,-9.1,-0.2,31.8*,.,.,MOR-DOR inv conf=-16.0;HTR5A inv ctr2=-14.2
COc1ccc(C(CNC(=O)c2ccc3c(c2)CCC3)N(C)C)cc1 (configuration not stated),-6.9,399.7*,-24.7,2.4,i,512.3*,-2.0,
SMILES,HTR5A inv ctr,MOR-DOR ag,Lipid droplet,HTR5A ag,MOR-DOR inv ag,MOR-DOR ag conf,HTR5A ag counter,others
CN(C)C(=O)Oc1ccc2c(c1)O/C(=C\c1cccc(Cl)c1)C2=O,16.1,1.1,5.3,-4.5,-4.7,.,.,
CCCCCCN=C(C)c1c(O)n(CCCC)c(=O)[nH]c1=O,-28.2,0.2,.,10.0,-1.2,.,.,
COC(=O)[C@]12OC[C@]34C([C@@H](O)[C@@H]1O)[C@]1(C)CC(=O)C(O)=C(C)[C@@H]1C[C@H]3OC(=O)[C@H](O)[C@@H]24 (some centres not stated),-7.7,-1.1,-2.4,-7.2,5.7,.,.,
CCC1=CCN(CCc2c(C)[nH]c3ccccc23)CC1,4.9,-3.2,.,-0.3,16.3,.,.,
COc1ccc(CCn2c(O)c(C=NCCN3CCCCC3)c(=O)[nH]c2=O)cc1OC,-2.7,78.9*,-5.3,2.1,-398.3,0.8,-0.5,
CCOc1cc(-c2nc3c(C)cccn3c2NCC2CCCO2)ccc1O (configuration not stated),-2.7,-2.3,.,-6.1,12.1,.,.,
COC1=CC2[C@@H]3Cc4ccc(OC)c(O)c4[C@]2(CCN3C)CC1=O (some centres not stated),-9.9,-1.8,.,2.7,8.6,.,.,
CN1CC[C@]23c4c5ccc(OC6OC(C(=O)O)[C@@H](O)C(O)[C@H]6O)c4OC2C(O)C=CC3[C@H]1C5 (some centres not stated),-9.8,8.4,.,4.2,-33.6,.,.,
C[C@H]1CCC/C=C/[C@@H]2C[C@H](O)C[C@H]2[C@@H](O)/C=C/C(=O)O1,5.2,-9.5,.,-1.4,41.8*,.,.,MOR-DOR inv conf=-455.3;HTR5A inv ctr2=-24.0
COc1ccc2c3c1OC1[C@H](O)CCC4[C@@H](C2)N(C)CC[C@]314 (some centres not stated),-9.0,45.9*,.,3.9,-184.7,2.2,3.9,

# Screening results deposited in PubChem by several laboratories.
